In ChEMBL document CHEMBL1132295, “Novel euglycemic and hypolipidemic agents. 4. Pyridyl- and quinolinyl-containing thiazolidinediones” (1999):

tested on: Mus musculus; assay: Compound was administered at a dose of 30 mg/kg/day to evaluate the percentage reduction in plasma triglyceride (TG) after 6 days of treatment in db/db mice via oral gavage.; assay type: functional; details: not given
In short: (§1)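 Male C57BL/KsJ-db/db mice, 8 weeks old, 4–6 per group, given compound orally once daily for 6 days; vehicle controls received 0.5% CMC (10 mL/kg); rosiglitazone 30 mg/kg as standard. On the last day, retro-orbital blood was taken 1 h post-dose. Plasma glucose and triglyceride were measured by kits. % reduction = [1 − (TT/OT)/(TC/OC)] × 100, using day-0 and control values; mean ± SE, ANOVA, P<0.05.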

Going from `Cc1cc(N2CCC[C@H]2COc2ccc(CC3SC(=O)NC3=O)cc2)nc2ccccc12.Cl` (stereo partly drawn) to `Cc1cc(N2CCC[C@H]2COc2ccc(CC3SC(=O)[N-]C3=O)cc2)nc2ccccc12.[Na+]` (stereo partly drawn), the Reduction rises from 42% to 58.5%.

`O=C1NC(=O)C(Cc2ccc(OC[C@@H]3CCCN3c3ccccn3)cc2)S1` (stereo partly drawn) gave a Reduction of 65.5%.

tested on: Mus musculus; assay: Compound was administered at a dose of 100 mg/kg/day to evaluate the percentage reduction in plasma glucose(PG) after 6 days of treatment in db/db mice via oral gavage.; assay type: functional; details: not given; in short: as §1

Compared with `O=C1NC(=O)/C(=C/c2ccc(OCCN3CCN(c4ccccn4)CC3)cc2)S1`, `O=C1NC(=O)/C(=C/c2ccc(OC3CCN(c4ccccn4)CC3)cc2)S1` is higher in Reduction: 35.75% for the first, 38% for the second.

First: O=C1NC(=O)/C(=C/c2ccc(OCC3CN(c4ccccn4)CCO3)cc2)S1 (stereo not drawn) [listing 1 of 2 here]
Second: O=C1NC(=O)/C(=C\c2ccc(OC[C@@H]3CCCN3c3ccccn3)cc2)S1
The Reduction of the first is lower: 55.25% for the first, 57% for the second.

Molecule `CN(CCOc1ccc(/C=C2\SC(=O)NC2=O)cc1)c1ccccn1` has a Reduction of 55.5%.

tested on: Mus musculus; assay: Compound was administered at a dose of 100 mg/kg/day to evaluate the percentage reduction in plasma triglyceride (TG) after 6 days of treatment in db/db mice via oral gavage.; assay type: functional; details: not given; in short: as §1

First: O=C1NC(=O)/C(=C/c2ccc(OCCN3CCN(c4ccccn4)CC3)cc2)S1
Second: O=C1NC(=O)/C(=C/c2ccc(OC3CCN(c4ccccn4)CC3)cc2)S1
The Reduction of the first is higher: 69.75% for the first, 40.25% for the second.

First: O=C1NC(=O)/C(=C/c2ccc(OCC3CN(c4ccccn4)CCO3)cc2)S1 (stereo not drawn) [listing 1 of 2 here]
Second: O=C1NC(=O)/C(=C\c2ccc(OC[C@@H]3CCCN3c3ccccn3)cc2)S1
The Reduction of the first is lower: 52.5% for the first, 77.75% for the second.

Work on `CN(CCOc1ccc(/C=C2\SC(=O)NC2=O)cc1)c1ccccn1` yielded a Reduction of 35%.

tested on: Mus musculus; assay: Percentage reduction in plasma glucose after 6 days p.o. dosing at 30 mg/kg in db/db mice.; assay type: functional; details: route oral; in short: as §1

Compared with `O=C1NC(=O)C(Cc2ccc(OCC3CN(c4ccccn4)CCO3)cc2)S1` (stereo not drawn) [listing 1 of 2 here], `O=C1NC(=O)C(Cc2ccc(OC[C@@H]3CCCN3c3ccccn3)cc2)S1` (stereo partly drawn) is lower in Reduction: 57.5% for the first, 52.25% for the second.

Compared with `Cl.O=C1NC(=O)C(Cc2ccc(OC[C@@H]3CCCN3c3ccc4ccccc4n3)cc2)S1` (stereo partly drawn), `Cc1cc(N2CCC[C@H]2COc2ccc(CC3SC(=O)NC3=O)cc2)nc2ccccc12.Cl` (stereo partly drawn) is higher in Reduction: 15.75% for the first, 25.25% for the second.

Compared with `Cl.O=C1NC(=O)/C(=C/c2ccc(OCC3CN(c4ccccn4)CCO3)cc2)S1` (stereo not drawn), `O=C1[N-]C(=O)C(Cc2ccc(OC[C@@H]3CCCN3c3ccccn3)cc2)S1.[Na+]` (stereo partly drawn) is higher in Reduction: 35.5% for the first, 65.5% for the second.

`Cc1cc(N2CCC[C@H]2COc2ccc(CC3SC(=O)[N-]C3=O)cc2)nc2ccccc12.[Na+]` (stereo partly drawn) was tested, and the Reduction was 30.25%.

tested on: Mus musculus; assay: Compound was administered at a dose of 30 mg/kg/day to evaluate the percentage reduction in plasma triglyceride (TG) after 6 days of treatment in db/db mice via oral gavage; Not significant.; assay type: functional, organism-based; details: not given; in short: as §1

For `O=C1NC(=O)C(Cc2ccc(OC[C@@H]3CCCN3c3ccc4ccccc4n3)cc2)S1` (stereo partly drawn), the Reduction was “Not significant”.
With `O=C1NC(=O)C(Cc2ccc(OCC3CN(c4ccccn4)CCO3)cc2)S1` (stereo not drawn) [listing 2 of 2 here] the Reduction was “Not significant”.
With `O=C1NC(=O)/C(=C/c2ccc(OCC3CN(c4ccccn4)CCO3)cc2)S1` (stereo not drawn) [listing 2 of 2 here] the Reduction was “Not significant”.
